Measured values as given in ChEMBL document CHEMBL2040781, “Design, synthesis, and biological evaluation of chromone-based p38 MAP kinase inhibitors” (J Med Chem, 2011).
Active and inactive are the calls of the source. The rule behind the calls is not given here.

Assays:
[1] = target: T1, Mitogen-activated protein kinase 14 (Homo sapiens, UniProt Q16539); test: Inhibition of anisomycin-induced p38alpha MAPK signalling in human MCF7 cells assessed as inhibition of ATF2 activation at 0.5 uM after 30 mins by SDS PAGE analysis; type: cell-based
T1 sequence (Q16539 whole entry): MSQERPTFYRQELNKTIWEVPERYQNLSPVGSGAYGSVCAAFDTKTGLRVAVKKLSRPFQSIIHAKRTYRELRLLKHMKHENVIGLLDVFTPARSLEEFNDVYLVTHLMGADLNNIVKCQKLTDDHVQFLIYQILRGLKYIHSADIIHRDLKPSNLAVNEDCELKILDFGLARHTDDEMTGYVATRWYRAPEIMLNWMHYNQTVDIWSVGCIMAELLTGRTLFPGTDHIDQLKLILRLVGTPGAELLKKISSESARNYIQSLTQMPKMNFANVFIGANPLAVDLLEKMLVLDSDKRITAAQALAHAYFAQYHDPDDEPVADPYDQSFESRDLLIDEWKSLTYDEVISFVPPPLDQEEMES
How it was run: (§1)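 MCF-7 cells were preincubated with the compound at the indicated doses for 30 min, then stimulated with 10 μg/mL anisomycin for another 30 min. Total cell lysates were resolved by SDS-PAGE and immunoblotted with antibodies against phosphorylated ATF2, p38 and HSP27, with tubulin as the loading control.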

[2] = target: T1, Mitogen-activated protein kinase 14; test: Inhibition of anisomycin-induced p38alpha MAPK signalling in human MCF7 cells assessed as inhibition of HSP27 activation at 0.5 uM after 30 mins by SDS PAGE analysis; type: cell-based; how it was run: as §1
[3] = target: T1, Mitogen-activated protein kinase 14; test: Inhibition of anisomycin-induced p38alpha MAPK signalling in human MCF7 cells assessed as inhibition of ATF2 activation at 10 uM after 30 mins by SDS PAGE analysis; type: cell-based; how it was run: as §1
[4] = target: Dual specificity mitogen-activated protein kinase kinase 6 (Homo sapiens) (UniProt P52564); test: Inhibition of anisomycin-induced MKK6 phosphorylation in human MCF7 cells at 1 to 10 uM after 30 mins by SDS PAGE analysis; type: cell-based
Chain of Dual specificity mitogen-activated protein kinase kinase 6 (Homo sapiens) (P52564 whole entry): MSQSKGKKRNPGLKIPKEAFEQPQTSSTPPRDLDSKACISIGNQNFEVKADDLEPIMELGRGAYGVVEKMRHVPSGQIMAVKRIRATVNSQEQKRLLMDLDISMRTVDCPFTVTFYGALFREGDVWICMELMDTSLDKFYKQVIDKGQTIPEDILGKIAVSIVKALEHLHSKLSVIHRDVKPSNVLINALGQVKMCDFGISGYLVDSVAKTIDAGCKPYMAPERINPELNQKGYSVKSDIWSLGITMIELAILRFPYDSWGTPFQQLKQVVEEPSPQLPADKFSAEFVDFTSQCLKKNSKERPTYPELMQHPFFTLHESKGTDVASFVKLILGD

[5] = target: T1, Mitogen-activated protein kinase 14; test: Inhibition of p38alpha phosphorylation in human MCF7 cells at 0.5 to 10 uM after 30 mins by SDS PAGE analysis; type: cell-based
How it was run: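 MCF-7 cells were preincubated with compound for 30 min, then stimulated with 10 μg/mL anisomycin for another 30 min. Total cell lysates were resolved by SDS-PAGE and immunoblotted for phosphorylated ATF2, p38 and HSP27, with tubulin as the loading control.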

MCF7 = test: Effect on p38alpha protein level in human MCF7 cells; type: functional, cell-based

O=c1c(-c2ccc(F)cc2)c(-c2ccnc(NC3CCCCC3)c2)oc2ccccc12
inhibition [1]: Active
inhibition [2]: Active
Imax [3]: Active
inhibition [4]: inactive
inhibition [5]: Active
Activity (MCF7): inactive
